This is an account of results in ChEMBL document CHEMBL3826914, “Selective photodepletion of malignant T cells in extracorporeal photopheresis with selenorhodamine photosensitizers” (Bioorg Med Chem, 2016).

Structures are written as SMILES.

The first series deals with ABCB1. In words: Passive permeability in dog MDCK2-MDR1 cells expressing ABCB1 at 5 uM after 30 mins in presence of compound 15 by LC-MS/MS analysis. The settings on record: MDCK-MDR1, with compound 15 (concentration not stated), read-out: permeability. The class given is ADME, cell-based, Canis lupus familiaris, MDCK-II. An outline of the steps: (§1)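 MDR1-transfected MDCKII cells (passage 16–42) were seeded at 50,000 cells cm^-2 on Transwell filters and used on day 6. Monolayers were rinsed in DPBS with 10^-2 M HEPES, pH 7.4, at 37 °C. They were preincubated 30 min in 4.3 mg/mL BSA/DPBSH with or without 5×10^-6 M P-gp inhibitor. 5 μM dye was added apically or basolaterally and samples taken after 1 h at 37 °C with nutation. Quantitation was by LC-MS/MS; P_passive is the mean of P_AB and P_BA under full inhibition. Mean ± SD.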
Consider `C[N+]1=c2cc3c(cc2C(C)(C)CC1)=C(c1ccc(C(=O)N2CCCCC2)s1)c1cc2c4c(c1[Se]3)CCCN4CCC2.[Cl-]`, for which the Papp at 0.5 h, 5 µM came to 0.1 ×10⁻⁶ cm/s.

The next series has as its system HuT78. In words: Phototoxicity in GFP expressing human HUT78 cells co-cultured with human PBMC cells assessed as cell survival at 7.5 x 10^-8 M preincubated 20 mins in photosensitizer media followed by growth in photosensitizer-free media for 30 mins measured 18 hrs after exposure to 5 J/cm2 irradiation by FACS analysis. The class given is functional. The settings on record: HuT78, light or radiation study, read-out: Survival. An outline of the steps: (§2)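 Non-stimulated PBMCs from healthy donors (Ficoll-separated) were mixed 5:1 with GFP-transfected, sorted (>98%) HUT-78 cells. Cells took up 7.5×10^-8 M photosensitizer for 20 min, then spent 30 min in dye-free medium. They were exposed to 5 J cm^-2 light (600 nm LED) with rotation at 180 rpm. Survival was gated by FACS (GFP, CD3, CD4, CD8) 18 h later versus non-irradiated controls. Triplicate; mean ± SEM.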
Background: Flow cytometry measures light scatter and fluorescence of single cells or particles in a stream.
With `C[N+]1=c2cc3c(cc2C(C)(C)CC1)=C(c1ccc(C(=O)N2CCCCC2)s1)c1cc2c4c(c1[Se]3)CCCN4CCC2.[Cl-]`, the viability at 0.075 µM turned out to be 1.24%.

Tested on in another series: not listed separately
Kind of series: Drug uptake in SEB-stimulated human CD25 positive cells assessed as mean fluorescence intensity at 5 x 10^-8 M preincubated for 20 mins followed by growth in photosensitizer-free media for 30 mins by flow cytometric analysis relative to control. The settings on record: 0.5 h, 0.05 µM.
Take `C[N+]1=c2cc3c(cc2C(C)(C)CC1)=C(c1ccc(C(=O)N2CCCCC2)s1)c1cc2c4c(c1[Se]3)CCCN4CCC2.[Cl-]`: the Flu intensity was 33800 a.u.

Tested on in a further series: not listed separately
Kind of series: N-octanol/water partition coefficient, logP of the compound at 23 degC after 1 hr by HPLC based shake flask method. Type of series: physicochemical.
Conditions: not given
An outline of the steps:
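Shake-flask method using 1-octanol: 3–5 min of mixing, then 1 h settling. Equilibration and measurement were at 23 °C, in triplicate.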
Take `C[N+]1=c2cc3c(cc2C(C)(C)CC1)=C(c1ccc(C(=O)N2CCCCC2)s1)c1cc2c4c(c1[Se]3)CCCN4CCC2.[Cl-]`: the logP amounted to 3.51.

Tested on in the next series: not listed separately
In words: Drug extrusion in SEB-stimulated human CD25 positive cells assessed as change in mean fluorescence intensity at 5 x 10^-8 M preincubated for 20 mins followed by growth in photosensitizer-free media for 30 mins by flow cytometric analysis relative to control. The conditions noted are these: 0.5 h, 0.05 µM.
As for `C[N+]1=c2cc3c(cc2C(C)(C)CC1)=C(c1ccc(C(=O)N2CCCCC2)s1)c1cc2c4c(c1[Se]3)CCCN4CCC2.[Cl-]`, the Activity stood at 37%.

The subject of another series is ABCB1. Kind of series: Permeability from basolateral to apical side in dog MDCK2-MDR1 cells expressing ABCB1 at 5 uM after 30 mins in absence of compound 15 by LC-MS/MS analysis. Type of series: ADME, cell-based, Canis lupus familiaris, MDCK-II. The conditions noted are these: MDCK-MDR1, read-out: permeability. An outline of the steps: as §1
Turning to `C[N+]1=c2cc3c(cc2C(C)(C)CC1)=C(c1ccc(C(=O)N2CCCCC2)s1)c1cc2c4c(c1[Se]3)CCCN4CCC2.[Cl-]`, the Papp B→A at 0.5 h, 5 µM was 6.6 ×10⁻⁶ cm/s.

Tested on in another series: not listed separately
Kind of series: Drug uptake in SEB-stimulated human CD25 negative cells assessed as mean fluorescence intensity at 5 x 10^-8 M preincubated for 20 mins followed by growth in photosensitizer-free media for 30 mins by flow cytometric analysis relative to control. The settings on record: 0.5 h, 0.05 µM.
With `C[N+]1=c2cc3c(cc2C(C)(C)CC1)=C(c1ccc(C(=O)N2CCCCC2)s1)c1cc2c4c(c1[Se]3)CCCN4CCC2.[Cl-]`, the Flu intensity is given as 9300 a.u.

The next series deals with ABCB1. Kind of series: Permeability from apical to basolateral side in dog MDCK2-MDR1 cells expressing ABCB1 at 5 uM after 30 mins in absence of compound 15 by LC-MS/MS analysis. Type of series: ADME, cell-based, Canis lupus familiaris, MDCK-II. The conditions noted are these: MDCK-MDR1, read-out: permeability. An outline of the steps: as §1
In the case of `C[N+]1=c2cc3c(cc2C(C)(C)CC1)=C(c1ccc(C(=O)N2CCCCC2)s1)c1cc2c4c(c1[Se]3)CCCN4CCC2.[Cl-]`, the Papp A→B at 0.5 h, 5 µM stood at 0.14 ×10⁻⁶ cm/s.

The next series deals with ABCB1. In words: Permeability from apical to basolateral side in dog MDCK2-MDR1 cells expressing ABCB1 at 5 uM after 30 mins in presence of compound 15 by LC-MS/MS analysis. Type of series: ADME, cell-based, Canis lupus familiaris, MDCK-II. The conditions noted are these: MDCK-MDR1, with compound 15 (concentration not stated), read-out: permeability. A digest of the protocol:
as §1
With `C[N+]1=c2cc3c(cc2C(C)(C)CC1)=C(c1ccc(C(=O)N2CCCCC2)s1)c1cc2c4c(c1[Se]3)CCCN4CCC2.[Cl-]`, the Papp A→B at 0.5 h, 5 µM is 0.018 ×10⁻⁶ cm/s.

Tested on in the next series: not listed separately
In words: Drug extrusion in human CD8 positive cells assessed as change in mean fluorescence intensity at 5 x 10^-8 M preincubated for 20 mins followed by growth in photosensitizer-free media for 30 mins by flow cytometric analysis relative to control. Type of series: cell-based. The conditions noted are these: 0.5 h, 0.05 µM.
For the molecule `C[N+]1=c2cc3c(cc2C(C)(C)CC1)=C(c1ccc(C(=O)N2CCCCC2)s1)c1cc2c4c(c1[Se]3)CCCN4CCC2.[Cl-]`, the Activity amounted to 79.6%.

Tested on in another series: not listed separately
In words: Drug extrusion in SEB-stimulated human CD25 positive cells assessed as mean fluorescence intensity at 5 x 10^-8 M preincubated for 20 mins followed by growth in photosensitizer-free media for 30 mins by flow cytometric analysis relative to control. The conditions noted are these: 0.5 h, 0.05 µM.
For `C[N+]1=c2cc3c(cc2C(C)(C)CC1)=C(c1ccc(C(=O)N2CCCCC2)s1)c1cc2c4c(c1[Se]3)CCCN4CCC2.[Cl-]`, the Flu intensity was 25000 a.u.

Tested on in the next series: not listed separately
Kind of series: Phototoxicity human CD3 positive cells co-cultured with GFP expressing human HUT78 cells assessed as cell survival at 7.5 x 10^-8 M preincubated 20 mins in photosensitizer media followed by growth in photosensitizer-free media for 30 mins measured 18 hrs after exposure to 5 J/cm2 irradiation by FACS analysis. Type of series: cell-based. The conditions noted are these: read-out: Survival. An outline of the steps:
as §2
For the molecule `C[N+]1=c2cc3c(cc2C(C)(C)CC1)=C(c1ccc(C(=O)N2CCCCC2)s1)c1cc2c4c(c1[Se]3)CCCN4CCC2.[Cl-]`, the viability at 18 h, 0.075 µM was determined as 4.8%.

The test system of another series is HuT78. Kind of series: Drug uptake in GFP expressing human HUT78 cells co-cultured with non-stimulated human PBMC cells assessed as change in mean fluorescence intensity at 7.5 x 10^-8 M after 20 mins followed by growth in photosensitizer-free media for 30 mins by flow cytometric analysis relative to control. The conditions noted are these: hut78, 0.5 h, 0.075 µM. Type of series: cell-based.
Turning to `C[N+]1=c2cc3c(cc2C(C)(C)CC1)=C(c1ccc(C(=O)N2CCCCC2)s1)c1cc2c4c(c1[Se]3)CCCN4CCC2.[Cl-]`, the Activity is reported as 47.1%.

The test system of a further series is HuT78. The conditions noted are these: human, hut78, 0.5 h, 0.075 µM.
With `C[N+]1=c2cc3c(cc2C(C)(C)CC1)=C(c1ccc(C(=O)N2CCCCC2)s1)c1cc2c4c(c1[Se]3)CCCN4CCC2.[Cl-]`, the Flu intensity was 33200 a.u.

A further series has as its system HuT78. The settings on record: human, hut78, 0.5 h, 0.075 µM. This is another data set of the same source.
Take `C[N+]1=c2cc3c(cc2C(C)(C)CC1)=C(c1ccc(C(=O)N2CCCCC2)s1)c1cc2c4c(c1[Se]3)CCCN4CCC2.[Cl-]`: the Flu intensity is 20000 a.u.

Tested on in another series: not listed separately
Kind of series: Phototoxicity human CD8 positive cells co-cultured with GFP expressing human HUT78 cells assessed as cell survival at 7.5 x 10^-8 M preincubated 20 mins in photosensitizer media followed by growth in photosensitizer-free media for 30 mins measured 18 hrs after exposure to 5 J/cm2 irradiation by FACS analysis. The class given is cell-based. The conditions noted are these: read-out: Survival. An outline of the steps:
as §2
`C[N+]1=c2cc3c(cc2C(C)(C)CC1)=C(c1ccc(C(=O)N2CCCCC2)s1)c1cc2c4c(c1[Se]3)CCCN4CCC2.[Cl-]`: the viability at 18 h, 0.075 µM was 24.5%.

Tested on in another series: not listed separately
In words: Drug extrusion in human CD3 positive cells assessed as change in mean fluorescence intensity at 5 x 10^-8 M preincubated for 20 mins followed by growth in photosensitizer-free media for 30 mins by flow cytometric analysis relative to control. Type of series: cell-based. The conditions noted are these: 0.5 h, 0.05 µM.
Turning to `C[N+]1=c2cc3c(cc2C(C)(C)CC1)=C(c1ccc(C(=O)N2CCCCC2)s1)c1cc2c4c(c1[Se]3)CCCN4CCC2.[Cl-]`, the Activity is on record as 52.7%.

Tested on in the next series: not listed separately
In words: Phototoxicity human CD4 positive cells co-cultured with GFP expressing human HUT78 cells assessed as cell survival at 7.5 x 10^-8 M preincubated 20 mins in photosensitizer media followed by growth in photosensitizer-free media for 30 mins measured 18 hrs after exposure to 5 J/cm2 irradiation by FACS analysis. The conditions noted are these: read-out: Survival. The class given is cell-based. A digest of the protocol: as §2
As to `C[N+]1=c2cc3c(cc2C(C)(C)CC1)=C(c1ccc(C(=O)N2CCCCC2)s1)c1cc2c4c(c1[Se]3)CCCN4CCC2.[Cl-]`, the viability at 18 h, 0.075 µM was determined as 0.37%.

Tested on in the next series: not listed separately
Kind of series: Drug extrusion in SEB-stimulated human CD25 negative cells assessed as mean fluorescence intensity at 5 x 10^-8 M preincubated for 20 mins followed by growth in photosensitizer-free media for 30 mins by flow cytometric analysis relative to control. The conditions noted are these: 0.5 h, 0.05 µM.
`C[N+]1=c2cc3c(cc2C(C)(C)CC1)=C(c1ccc(C(=O)N2CCCCC2)s1)c1cc2c4c(c1[Se]3)CCCN4CCC2.[Cl-]`: the Flu intensity is listed as 3900 a.u.

In another series the test system is ABCB1. Kind of series: Permeability from basolateral to apical side in dog MDCK2-MDR1 cells expressing ABCB1 at 5 uM after 30 mins in presence of compound 15 by LC-MS/MS analysis. Type of series: ADME, cell-based, Canis lupus familiaris, MDCK-II. The conditions noted are these: MDCK-MDR1, with compound 15 (concentration not stated), read-out: permeability. An outline of the steps:
as §1
On to `C[N+]1=c2cc3c(cc2C(C)(C)CC1)=C(c1ccc(C(=O)N2CCCCC2)s1)c1cc2c4c(c1[Se]3)CCCN4CCC2.[Cl-]`, for which the Papp B→A at 0.5 h, 5 µM stood at 0.28 ×10⁻⁶ cm/s.

Tested on in a further series: not listed separately
In words: Drug extrusion in human CD4 positive cells assessed as change in mean fluorescence intensity at 5 x 10^-8 M preincubated for 20 mins followed by growth in photosensitizer-free media for 30 mins by flow cytometric analysis relative to control. The class given is cell-based. The conditions noted are these: 0.5 h, 0.05 µM.
Regarding `C[N+]1=c2cc3c(cc2C(C)(C)CC1)=C(c1ccc(C(=O)N2CCCCC2)s1)c1cc2c4c(c1[Se]3)CCCN4CCC2.[Cl-]`, the Activity is recorded as 54.1%.

Tested on in the next series: not listed separately
In words: Drug extrusion in SEB-stimulated human CD25 negative cells assessed as change in mean fluorescence intensity at 5 x 10^-8 M preincubated for 20 mins followed by growth in photosensitizer-free media for 30 mins by flow cytometric analysis relative to control. The conditions noted are these: 0.5 h, 0.05 µM.
On to `C[N+]1=c2cc3c(cc2C(C)(C)CC1)=C(c1ccc(C(=O)N2CCCCC2)s1)c1cc2c4c(c1[Se]3)CCCN4CCC2.[Cl-]`, for which the Activity is reported as 58.6%.

One may read the logP as the decadic logarithm of the partition coefficient of the neutral form, usually between octanol and water. Read a low logP as a more hydrophilic compound.
